Measurements collected from several papers.
Each line is one published result; the experiments were not run side by side.
Target: Acetylcholinesterase (ACHE, Homo sapiens, UniProt P22303)
Observed: enzyme activity
Action: inhibitor

Compound	technique	pH	IC50 [nM]
C=CCn1c2cc(OC(=O)CCCCN3CCN(Cc4ccc(C)cc4)CC3)ccc2c2ccnc(C)c21	Ellman	–	12.6
CCC(CC)CSc1ccccc1OC(=O)NC	Ellman	–	5130
CS(=O)(=O)n1cc(Br)c(=O)[nH]c1=O	Ellman	–	111
C#CCN(C)c1nc(NCCCC2CCN(Cc3ccccc3)CC2)c(C#N)cc1C#N	Ellman	–	26.3
O=C(NCCCNc1c2c(nc3ccccc13)CCCC2)c1ccccc1O	Ellman	–	1020
C=CCn1c2cc(OC(=O)CCCCN3CCN(Cc4cccc(F)c4)CC3)ccc2c2ccnc(C)c21	Ellman	–	106
CN1CCN(CCCCOc2ccc3occc(=O)c3c2)CC1	Ellman	pH 7.4	6430
C=CCn1c2cc(OC(=O)CCCN3CCN(Cc4ccccc4)CC3)ccc2c2ccnc(C)c21	Ellman	–	49.7
CNC(=O)Oc1cccc2c1OC(C)(C)O2	Ellman	–	182
Cc1ccc(S(=O)(=O)n2cc(Br)c(=O)[nH]c2=O)cc1	Ellman	–	88
c1ccc2c(c1)[I+]c1ccccc1-2	–	–	16100
O=c1[nH]cc(CO)c(=O)[nH]1	Ellman	–	205
C[C@@H]1CCCN1CCCCOc1ccc2occc(=O)c2c1	Ellman	pH 7.4	8620
C=CCn1c2cc(OC(=O)CCCCCN3CCN(Cc4ccccc4)CC3)ccc2c2ccnc(C)c21	Ellman	–	157
Cn1ccc(=O)n(C)c1=O	Ellman	–	388
COc1ncccc1-c1cnn2ccc(N3CCN(C(=O)OC(C)C)CC3)nc12	–	–	> 60000
CC[n+]1c(-c2ccccc2)c2cc(N)ccc2c2ccc(N)cc21	Ellman	–	22900
c1cc(CN2CCCCC2)cc(OCCCNc2nc3ccccc3s2)c1	–	–	22600
C=CCn1c2cc(OC(=O)CCCCN3CCN(Cc4cccc(C(F)(F)F)c4)CC3)ccc2c2ccnc(C)c21	Ellman	–	748
CC(=O)O[C@H]1C[C@@H]2CC[C@@H]3[C@H](CC[C@@]4(C)[C@H]3C[C@H]([N+]3(C)CCCCC3)[C@@H]4OC(C)=O)[C@@]2(C)C[C@@H]1N1CCCCC1	–	–	16500
C=CCn1c2cc(OC(=O)CCCCN3CCN(Cc4ccc(C(F)(F)F)cc4)CC3)ccc2c2ccnc(C)c21	Ellman	–	122
CCCCNc1ccc(C(=O)OCCN(CC)CC)cc1	–	–	18700
C#CCNc1nc(NCCCCC2CCN(Cc3ccccc3)CC2)c(C#N)c(-c2ccccc2)c1C#N	Ellman	–	6
